E-sel inducer – induces E-selectin expression in human endothelial cells. P16581. 260,000 compounds, 0.37% hits. AID 686992. activation, % at 7.58 µM. HUVEC E-selectin immunofluorescence imaging; normalized: neutral wells 0, TNF-alpha wells 100;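 active = mean E-selectin-positive cell signal at least 10% of the positive control, reached in at least 60% of replicates, without over 20% cell loss; inconclusive = no rule given, readout overlaps actives, possibly toxicity-flagged; inactive = the rest, including those meeting only one limit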
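assay system = HUVEC, human umbilical vein endothelial cells | input = 3,000 HUVEC seeded per well | medium = EGM-2 growth medium on 0.1% gelatin-coated wells | dosing = one compound dose added by pin transfer | signal = immunofluorescence imaging | read-out basis = % PE-positive cells | control set = TNF-alpha, DMSO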
SIRT5 block – sirtuin-5 (human) deacylase inhibition | Purified SirT5, succinyl-peptide AMC, trypsin-coupled fluorescence | inhibition, % at 15 µM | Q9NXA8 | 330,000 compounds, 1.1% hits | AID 652115; in the data active = inhibition above about 15%; inconclusive = no clear call, values can overlap the other calls
DENV2 CPE – inhibitors of DENV2 cytopathic effect. DENV2-infected cells, cytopathic effect rescue, plate reader. CPE inhibition, % at 9.99 µM. 350,000 compounds, 1.7% hits. AID 651640; in the data active = CPE inhibition above about 20%, passing the limit was not always enough; inconclusive = no clear call, values can overlap the other calls; tested in BHK-21 cells;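 note: 0% = median of neutral control wells and 100% = median of positive control wells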
ERAP1 inh – inhibitors of human ERAP1 aminopeptidase | Q9NZ08 | recombinant ERAP1, Leu-AMC fluorescence, 60 min | inhibition, % at 10.7 µM | 340,000 compounds, 0.15% hits | AID 652197;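 active = mean replicate inhibition of at least 30%, or all replicates individually reaching that 30% level; inactive = mean below 30% and not every replicate reaching it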;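 note: 0% = neutral control wells and 100% = L-leucinethiol positive control wells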
PglD inh – PglD (C. jejuni) enzyme inhibition; purified PglD enzyme, DTNB colorimetric CoA detection; inhibition, % at 12.5 µM; 360,000 compounds, 0.098% hits; AID 602405; in the data active = inhibition above about 16%, passing the limit was not always enough; inconclusive = no clear call, values can overlap the other calls
The depositor's hits bear a star; ! = not active in a repeat. The list is not random: actives were taken first. Their share in the collection is about 2.5%.

What do the screens show for `Cc1ccc2ccc(C(Nc3ccccc3)c3ccccc3)c(O)c2n1` (stereo unspecified)?
E-sel inducer: 0; SIRT5 block: 3; DENV2 CPE: 35*; ERAP1 inh: -7

Results for C[C@H]1CCCCO[C@H](CN(C)C(=O)Nc2ccc(C(F)(F)F)cc2)[C@@H](C)CN([C@@H](C)CO)C(=O)c2cc(NS(=O)(=O)c3cccs3)ccc2O1 ?
E-sel inducer: 1; SIRT5 block: 4; DENV2 CPE: -19; ERAP1 inh: -3; PglD inh: 0

Results for COc1ccccc1-n1c(-c2ccccc2)c[n+]2c1CCc1ccccc1-2 ?
E-sel inducer: 0; SIRT5 block: 112*!; DENV2 CPE: 9; ERAP1 inh: -2; PglD inh: -3

How did CCNC(=O)CN1C(=O)NC2(CCCCCC2)C1=O do in these assays?
PglD inh: -3

How did C[C@H]1CN([C@@H](C)CO)C(=O)Cc2cc(NC(=O)Nc3ccccc3)ccc2O[C@H]1CN(C)C do in these assays?
E-sel inducer: 42*; SIRT5 block: -5; DENV2 CPE: 7; ERAP1 inh: -7; PglD inh: 5

How did O=C(c1ccc2c(c1)OCO2)N1CC(=O)N2[C@H](CO)[C@@H](c3ccc(C#CC4CCCC4)cc3)[C@H]2C1 do in these assays?
E-sel inducer: -1; SIRT5 block: 0; DENV2 CPE: 3; ERAP1 inh: 2

Results for C[C@@H]1CN([C@@H](C)CO)C(=O)c2cc(NC(=O)C3CCCCC3)ccc2O[C@@H]1CN(C)S(=O)(=O)c1ccccc1 ?
E-sel inducer: 1; SIRT5 block: -5; DENV2 CPE: 8; ERAP1 inh: 0; PglD inh: 0

Results for C[C@@H]1CN([C@@H](C)CO)S(=O)(=O)c2ccc(C3=CCCCC3)cc2O[C@@H]1CN(C)C(=O)Cc1ccncc1 ?
E-sel inducer: 0; SIRT5 block: 1; DENV2 CPE: 17; ERAP1 inh: 1; PglD inh: -16

Results for COc1ccc([C@H]2/C=C\CN(C(=O)CC(C)(C)C)[C@@H](C)C(=O)N2Cc2ccc(F)cc2)cc1 ?
E-sel inducer: 0; DENV2 CPE: -9; ERAP1 inh: -1; PglD inh: 4

Results for Cc1cccc(S(=O)(=O)N(C)C[C@H]2OCc3cnnn3CCCC(=O)N([C@@H](C)CO)C[C@@H]2C)c1 ?
E-sel inducer: 1; SIRT5 block: -2; DENV2 CPE: -3; ERAP1 inh: -1; PglD inh: -1

How did Cc1cc(C)nc(N/N=C/c2sccc2C)n1 do in these assays?
SIRT5 block: 20*; DENV2 CPE: 7; ERAP1 inh: 3

How did C[C@H](CO)N1C[C@H](C)[C@H](CN(C)Cc2ccc(-c3ccccc3)cc2)Oc2ccc(NC(=O)NC3CCCCC3)cc2CC1=O do in these assays?
E-sel inducer: 1; SIRT5 block: 1; DENV2 CPE: 22*; ERAP1 inh: 2; PglD inh: 3

Results for CC=Cc1ccc2n(c1=O)C[C@@H]1[C@@H](CO)[C@H](C(=O)NCc3ccccc3F)N(CC)[C@H]21 (mixture of isomers) ?
E-sel inducer: 0; SIRT5 block: 16*; DENV2 CPE: 13; ERAP1 inh: -1; PglD inh: -1

How did C[C@@H]1CN([C@H](C)CO)S(=O)(=O)c2ccc(-c3ccncc3)cc2O[C@@H]1CN(C)Cc1ccc(Oc2ccccc2)cc1 do in these assays?
E-sel inducer: 0; SIRT5 block: 2; DENV2 CPE: -32; ERAP1 inh: 3; PglD inh: 2

Results for C[C@@H]1CN([C@H](C)CO)C(=O)c2cc(C#Cc3ccc(F)cc3)cnc2O[C@@H]1CN(C)C(=O)Nc1ccc(F)cc1 ?
E-sel inducer: 0; SIRT5 block: -3; DENV2 CPE: 7; ERAP1 inh: 0; PglD inh: 1

What do the screens show for `C[C@H]1CN([C@@H](C)CO)C(=O)c2cc(-c3cccnc3)cnc2O[C@@H]1CN(C)C(=O)C1CCC1`?
E-sel inducer: 10; SIRT5 block: 7; DENV2 CPE: 3; ERAP1 inh: 2; PglD inh: 0

What do the screens show for `COc1ccc(CN(C)CC(=O)Nc2sc3c(c2C#N)CCC3)cc1OC`?
SIRT5 block: 0; DENV2 CPE: 0; ERAP1 inh: 3

What do the screens show for `O=C(C[C@@H]1CC[C@@H]2[C@H](COC[C@H](O)CN2S(=O)(=O)c2cccc(F)c2)O1)NC1CCC1`?
E-sel inducer: 0; SIRT5 block: -4; DENV2 CPE: 0; ERAP1 inh: -1; PglD inh: 1

How did N#CCCn1cc(C(=O)CN2C(=O)NC3(CCCCCC3)C2=O)c2ccccc21 do in these assays?
SIRT5 block: 0; DENV2 CPE: 11; ERAP1 inh: -6; PglD inh: 5

Compound activity: PubChem BioAssay, Broad Institute
